*1 amine or outer side, *2 acyl side, *3 side chain or, on linkers, in order; H or OH if unused. Where a SMILES comes first, the peptide text is derived from it. [ ]: non-standard residue; d: D form. The star is where a group is joined. ξ: configuration not given here. NH(2-Cl-4-NO2-phenyl) = O=[N+]([O-])c1ccc(N*)c(Cl)c1; Phe(4-F) = N[C@@H](Cc1ccc(F)cc1)C(=O)O; Thr(3ξ) = CC(O)[C@H](N)C(=O)O; Morpholide = C1CN(*)CCO1; Cbz = O=C(OCc1ccccc1)*; CO = O=C([*:1])[*:2]; Piv = CC(C)(C)C(=O)*; Propionyl = CCC(=O)*; Bz = O=C(c1ccccc1)*; X1 = CC1CCN(*)O1
test: Concentration required to inhibit SARS-CoV 3CL protease catalyzed cleavage of fluorogenic peptide Dabcyl-KTSAVLQSGFRKME-Edans by 50%
Method in brief: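 Purified enzyme (stock held in 12 mM Tris-HCl pH 7.5, 120 mM NaCl, 0.1 mM EDTA, 1 mM DTT, 7.5 mM β-ME) at 50 nM with 6 μM substrate in 20 mM Bis-Tris pH 7.0. Cleavage followed as fluorescence increase, excitation 355 nm, emission 538 nm. IC50 taken from initial velocities plotted against inhibitor concentration.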

Structure (SMILES)	IC50 [µM]
CC1CCN(C(=O)N[C@H](C(=O)N[C@@H](Cc2ccccc2)C(=O)N[C@@H](Cc2ccccc2)C(=O)Nc2ccc([N+](=O)[O-])cc2Cl)C(C)C)O1 (stereo not given in full)	7
CN(C)c1ccc(C(=O)N[C@@H](Cc2ccccc2)C(=O)Nc2ccccc2Cl)cc1	> 10
O=C(CCC(=O)N[C@@H](Cc1ccccc1)C(=O)Nc1ccc([N+](=O)[O-])cc1Cl)NC(Cc1ccccc1)C(=O)Nc1ccc([N+](=O)[O-])cc1Cl (stereo not given in full)	> 50
O=C(C[C@H](O)C(=O)N[C@@H](Cc1ccccc1)C(=O)Nc1ccc([N+](=O)[O-])cc1Cl)NC(Cc1ccccc1)C(=O)Nc1ccc([N+](=O)[O-])cc1Cl (stereo not given in full)	4
CCCC(=O)N[C@H](C(=O)N[C@@H](CC(C)C)C(=O)N[C@@H](Cc1ccccc1)C(=O)Nc1ccc([N+](=O)[O-])cc1Cl)C(C)C	7
CC(C)C[C@H](NC(=O)[C@@H](NC(=O)c1ccccc1)C(C)C)C(=O)N[C@@H](Cc1ccccc1)C(=O)Nc1ccc([N+](=O)[O-])cc1Cl	4
CCCCCCCCCCCCCCC(Br)C(=O)N[C@@H](Cc1ccccc1)C(=O)Nc1ccc([N+](=O)[O-])cc1Cl (stereo not given in full)	3
CC(C)[C@H](NC(=O)c1cccs1)C(=O)C[C@@H](Cc1ccccc1)C(=O)N[C@@H](Cc1ccccc1)C(=O)Nc1ccc([N+](=O)[O-])cc1Cl	16
Nc1ccc(C(=O)N[C@@H](Cc2ccccc2)C(=O)Nc2ccc([N+](=O)[O-])cc2Cl)cc1N	2
CC(C)C[C@H](NC(=O)[C@@H](NC(=O)N1CCOCC1)C(C)C)C(=O)N[C@@H](Cc1ccccc1)C(=O)Nc1ccc([N+](=O)[O-])cc1Cl	19
CC(C)C[C@H](NC(=O)[C@@H](NC(=O)c1cccs1)C(C)C)C(=O)N[C@@H](Cc1ccccc1)C(=O)Nc1ccc([N+](=O)[O-])cc1Cl	5
CC(C)C[C@H](CC(=O)[C@@H](NC(=O)N1CCOCC1)C(C)C)C(=O)N[C@@H](Cc1ccccc1)C(=O)Nc1ccc([N+](=O)[O-])cc1Cl	29
CN(C)c1ccc(C(=O)N[C@@H](Cc2ccccc2)C(=O)Nc2ccccc2)cc1	> 10
O=C(N[C@@H](Cc1ccccc1)C(=O)Nc1ccc([N+](=O)[O-])cc1Cl)c1ccccc1	> 10
CC(C)(C)OC(=O)N[C@@H](Cc1ccccc1)C(=O)Nc1ccc([N+](=O)[O-])cc1Cl	> 50
O=C(Nc1ccc([N+](=O)[O-])cc1Cl)C(Cc1ccccc1)NC(=O)[C@H](O)[C@@H](O)C(=O)N[C@@H](Cc1ccccc1)C(=O)Nc1ccc([N+](=O)[O-])cc1Cl (stereo not given in full)	5
CN(C)c1ccc(C(=O)N[C@@H](Cc2ccccc2)C(=O)Nc2ccc([N+](=O)[O-])cc2)cc1	> 10
O=C(N[C@@H](Cc1ccccc1)C(=O)Nc1ccc([N+](=O)[O-])cc1)c1ccccc1	> 10
CCC(=O)N[C@H](C(=O)C[C@@H](CC(C)C)C(=O)N[C@@H](Cc1ccccc1)C(=O)Nc1ccc([N+](=O)[O-])cc1Cl)C(C)C	27

Structure (SMILES)	IC50 [µM]
CC(C)C[C@H](CC(=O)[C@@H](NC(=O)c1ccccc1)C(C)C)C(=O)N[C@@H](Cc1ccccc1)C(=O)Nc1ccc([N+](=O)[O-])cc1Cl	21
CC(C)C[C@H](CC(=O)[C@@H](NC(=O)OC(C)(C)C)C(C)C)C(=O)N[C@@H](Cc1ccccc1)C(=O)Nc1ccc([N+](=O)[O-])cc1Cl	19
CC(C)C[C@H](CC(=O)[C@@H](NC(=O)c1cccs1)C(C)C)C(=O)N[C@@H](Cc1ccccc1)C(=O)Nc1ccc([N+](=O)[O-])cc1Cl	22
CC(O)[C@H](NC(=O)[C@H](O)[C@@H](O)C(=O)N[C@H](C(=O)N[C@H](Cc1ccccc1)C(=O)Nc1ccc([N+](=O)[O-])cc1Cl)C(C)O)C(=O)N[C@@H](Cc1ccccc1)C(=O)Nc1ccc([N+](=O)[O-])cc1Cl (stereo not given in full)	2
CC(O)[C@H](NC(=O)C[C@@H](O)C(=O)N[C@H](C(=O)N[C@@H](Cc1ccccc1)C(=O)Nc1ccc([N+](=O)[O-])cc1Cl)C(C)O)C(=O)NC(Cc1ccccc1)C(=O)Nc1ccc([N+](=O)[O-])cc1Cl (stereo not given in full)	2
CN(C)c1ccc(C(=O)N[C@@H](Cc2ccccc2)C(=O)Nc2ccc([N+](=O)[O-])cc2Cl)cc1	0.06
CC(O)[C@H](NC(=O)CCC(=O)N[C@H](C(=O)N[C@@H](Cc1ccccc1)C(=O)Nc1ccc([N+](=O)[O-])cc1Cl)C(C)O)C(=O)NC(Cc1ccccc1)C(=O)Nc1ccc([N+](=O)[O-])cc1Cl (stereo not given in full)	2
CC(C)[C@H](NC(=O)c1cccs1)C(=O)N[C@@H](Cc1ccccc1)C(=O)N[C@@H](Cc1ccccc1)C(=O)Nc1ccc([N+](=O)[O-])cc1Cl	5
CC(C)C[C@H](NC(=O)[C@@H](NC(=O)OC(C)(C)C)C(C)C)C(=O)N[C@@H](Cc1ccccc1)C(=O)Nc1ccc([N+](=O)[O-])cc1Cl	> 10
O=C(N[C@@H](Cc1ccccc1)C(=O)Nc1ccc([N+](=O)[O-])cc1Cl)c1ccc([N+](=O)[O-])cc1	> 10
O=C(/C=C/c1c[nH]c2ccccc12)N[C@@H](Cc1ccccc1)C(=O)Nc1ccc([N+](=O)[O-])cc1Cl	3
CC(C)[C@H](NC(=O)c1ccccc1)C(=O)N[C@@H](Cc1ccc(F)cc1)C(=O)N[C@H](C(=O)N[C@@H](Cc1ccccc1)C(=O)Nc1ccc([N+](=O)[O-])cc1Cl)C(C)O (stereo not given in full) (Bz-V[Phe(4-F)][Thr(3ξ)]F-{NH(2-Cl-4-NO2-phenyl)})	2
CC(C)[C@H](NC(=O)OCc1ccccc1)C(=O)N[C@@H](Cc1ccccc1)C(=O)N[C@H](C(=O)N[C@@H](Cc1ccccc1)C(=O)Nc1ccc([N+](=O)[O-])cc1Cl)C(C)O (stereo not given in full) (Cbz-VF[Thr(3ξ)]F-{NH(2-Cl-4-NO2-phenyl)})	6
CC(C)[C@H](NC(=O)C(C)(C)C)C(=O)N[C@@H](Cc1ccccc1)C(=O)N[C@H](C(=O)N[C@@H](Cc1ccccc1)C(=O)Nc1ccc([N+](=O)[O-])cc1Cl)C(C)O (stereo not given in full) (Piv-VF[Thr(3ξ)]F-{NH(2-Cl-4-NO2-phenyl)})	2
CCC(=O)N[C@H](C(=O)N[C@@H](CC(C)C)C(=O)N[C@H](C(=O)N[C@@H](Cc1ccccc1)C(=O)Nc1ccc([N+](=O)[O-])cc1Cl)C(C)O)C(C)C (stereo not given in full) (Propionyl-VL[Thr(3ξ)]F-{NH(2-Cl-4-NO2-phenyl)})	7
CCC(=O)N[C@H](C(=O)N[C@@H](Cc1ccc(F)cc1)C(=O)N[C@H](C(=O)N[C@@H](Cc1ccccc1)C(=O)Nc1ccc([N+](=O)[O-])cc1Cl)C(C)O)C(C)C (stereo not given in full) (Propionyl-V[Phe(4-F)][Thr(3ξ)]F-{NH(2-Cl-4-NO2-phenyl)})	5
CC(C)C[C@H](NC(=O)[C@@H](NC(=O)N1CCOCC1)C(C)C)C(=O)N[C@H](C(=O)N[C@@H](Cc1ccccc1)C(=O)Nc1ccc([N+](=O)[O-])cc1Cl)C(C)O (stereo not given in full) ({Morpholide-CO}-VL[Thr(3ξ)]F-{NH(2-Cl-4-NO2-phenyl)})	16
CC1CCN(C(=O)N[C@H](C(=O)N[C@@H](Cc2ccccc2)C(=O)N[C@H](C(=O)N[C@@H](Cc2ccccc2)C(=O)Nc2ccc([N+](=O)[O-])cc2Cl)C(C)O)C(C)C)O1 (stereo not given in full) ({X1-CO}-VF[Thr(3ξ)]F-{NH(2-Cl-4-NO2-phenyl)})	5
O=C(Nc1ccc([N+](=O)[O-])cc1Cl)c1cc(Cl)ccc1O [NICLOSAMIDE]	> 10

test: Inhibitory constant against SARS-CoV 3CL protease catalyzed cleavage of fluorogenic peptide Dabcyl-KTSAVLQSGFRKME-Edans
Method in brief: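 Fluorometric cleavage assay in 20 mM Bis-Tris pH 7.0, excitation 355 nm, emission 538 nm. Enzyme stock held in 12 mM Tris-HCl pH 7.5 with NaCl, EDTA, DTT and β-ME. Initial rates measured at two fixed inhibitor concentrations across various substrate concentrations. Ki derived using double-reciprocal plots of rate versus substrate concentration.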

Structure (SMILES)	Ki [µM]
CC1CCN(C(=O)N[C@H](C(=O)N[C@@H](Cc2ccccc2)C(=O)N[C@@H](Cc2ccccc2)C(=O)Nc2ccc([N+](=O)[O-])cc2Cl)C(C)C)O1 (stereo not given in full)	2.9
O=C(C[C@H](O)C(=O)N[C@@H](Cc1ccccc1)C(=O)Nc1ccc([N+](=O)[O-])cc1Cl)NC(Cc1ccccc1)C(=O)Nc1ccc([N+](=O)[O-])cc1Cl (stereo not given in full)	3.1
CC(C)C[C@H](NC(=O)[C@@H](NC(=O)c1cccs1)C(C)C)C(=O)N[C@@H](Cc1ccccc1)C(=O)Nc1ccc([N+](=O)[O-])cc1Cl	2.29
CN(C)c1ccc(C(=O)N[C@@H](Cc2ccccc2)C(=O)Nc2ccc([N+](=O)[O-])cc2Cl)cc1	0.03
CC(C)[C@H](NC(=O)c1cccs1)C(=O)N[C@@H](Cc1ccccc1)C(=O)N[C@@H](Cc1ccccc1)C(=O)Nc1ccc([N+](=O)[O-])cc1Cl	4.3
CC(C)[C@H](NC(=O)OCc1ccccc1)C(=O)N[C@@H](Cc1ccccc1)C(=O)N[C@H](C(=O)N[C@@H](Cc1ccccc1)C(=O)Nc1ccc([N+](=O)[O-])cc1Cl)C(C)O (stereo not given in full) (Cbz-VF[Thr(3ξ)]F-{NH(2-Cl-4-NO2-phenyl)})	1.51
CC1CCN(C(=O)N[C@H](C(=O)N[C@@H](Cc2ccccc2)C(=O)N[C@H](C(=O)N[C@@H](Cc2ccccc2)C(=O)Nc2ccc([N+](=O)[O-])cc2Cl)C(C)O)C(C)C)O1 (stereo not given in full) ({X1-CO}-VF[Thr(3ξ)]F-{NH(2-Cl-4-NO2-phenyl)})	1.61

From ChEMBL document CHEMBL1145153, “Discovery of potent anilide inhibitors against the severe acute respiratory syndrome 3CL protease” (J Med Chem, 2005)
